# Experimental data: ChEMBL document CHEMBL1135471, “Sugar-modified conjugated diene analogues of adenosine and uridine: synthesis, interaction with S-adenosyl-L-homocysteine hydrolase, and antiviral and cytostatic effects” (J Med Chem, 2002)
# The source made the active and inactive calls. The rule behind the calls is not given here.
# Legend:
# [1] = system: Human betaherpesvirus 5; experiment: 50 % effective concentration against cytomegalo virus (CMV); format: functional, organism-based
# In short: (§1)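 Human embryonic lung (HEL) cells were used against CMV strains AD-169 and Davis and VZV strains YS, OKA, 07/1 and YS/R. EC50 values are for the antiviral effect. The minimum cytotoxic concentration and CC50 for HEL cells were measured alongside.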
# [2] = target: T1, Adenosylhomocysteinase (Homo sapiens, UniProt P23526); experiment: Percent NAD+ content after incubation of S-adenosyl-homocysteine hydrolase (5.8 uM) with 100 uM of compound at 37 degree C for 20 min; format: functional
# In short: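 Enzyme in 50 mM potassium phosphate pH 7.2 with 1 mM EDTA. After the inhibitor step, cofactors were released with 5 N HClO4. NAD+ was quantified by C18 RP-HPLC at 258 nm, using a 2–98% acetonitrile gradient over 25 min against 25 mM phosphate pH 3.2 containing 10 mM heptane sulfonic acid.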
# Target sequence in this assay (P23526 2-432 limits assumed): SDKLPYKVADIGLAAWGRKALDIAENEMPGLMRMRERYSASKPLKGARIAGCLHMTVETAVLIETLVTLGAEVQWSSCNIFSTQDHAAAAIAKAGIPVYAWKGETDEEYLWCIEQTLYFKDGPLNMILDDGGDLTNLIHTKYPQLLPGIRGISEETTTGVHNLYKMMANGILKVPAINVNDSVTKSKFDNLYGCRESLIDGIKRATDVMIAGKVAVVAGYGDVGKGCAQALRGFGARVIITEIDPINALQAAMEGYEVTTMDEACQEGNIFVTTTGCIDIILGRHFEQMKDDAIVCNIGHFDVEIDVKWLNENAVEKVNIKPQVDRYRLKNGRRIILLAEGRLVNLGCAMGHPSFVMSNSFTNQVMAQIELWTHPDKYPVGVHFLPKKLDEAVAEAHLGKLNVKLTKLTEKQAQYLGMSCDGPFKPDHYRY
# [3] = Minimum cytotoxic concentration against respiratory syncytial virus in HeLa cell cultures, was determined; format: functional
# [4] = system: Vero; experiment: Antiviral activity (cytotoxicity) was evaluated in vero cell cultures.; format: functional, Chlorocebus sabaeus
# [5] = target: T1, Adenosylhomocysteinase; experiment: Percent S-adenosyl-homocysteine hydrolase (210 nM) activity remaining after incubating with 100 uM at 37 degree C for 20 minutes
# In short: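 Human enzyme preincubated with compound in 50 mM potassium phosphate pH 7.2, 1 mM EDTA. Residual activity measured in the synthetic direction: 1 mM Ado plus 1 mM Hcy, 37 °C, 1 min, stopped with HClO4. AdoHcy quantified by RP-HPLC at 258 nm. Duplicate determinations averaged.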
# Target sequence in this assay (P23526 2-432 limits assumed): as above
# [6] = Minimum cytotoxic concentration against vesicular stomatitis virus in HeLa cell cultures, was determined.; format: functional
# [7] = system: Vaccinia virus; experiment: Activity against vaccinia virus, was determined; No activity; format: functional, organism-based; conditions: Orthopoxvirus vaccinia
# [8] = target: T1, Adenosylhomocysteinase; experiment: Inhibitory constant for S-adenosyl-homocysteine hydrolase, was determined using Kitz and Wilson equation {Kobs = Kinact. [I]/(Ki + [I])}.
# Target sequence in this assay (P23526 whole entry): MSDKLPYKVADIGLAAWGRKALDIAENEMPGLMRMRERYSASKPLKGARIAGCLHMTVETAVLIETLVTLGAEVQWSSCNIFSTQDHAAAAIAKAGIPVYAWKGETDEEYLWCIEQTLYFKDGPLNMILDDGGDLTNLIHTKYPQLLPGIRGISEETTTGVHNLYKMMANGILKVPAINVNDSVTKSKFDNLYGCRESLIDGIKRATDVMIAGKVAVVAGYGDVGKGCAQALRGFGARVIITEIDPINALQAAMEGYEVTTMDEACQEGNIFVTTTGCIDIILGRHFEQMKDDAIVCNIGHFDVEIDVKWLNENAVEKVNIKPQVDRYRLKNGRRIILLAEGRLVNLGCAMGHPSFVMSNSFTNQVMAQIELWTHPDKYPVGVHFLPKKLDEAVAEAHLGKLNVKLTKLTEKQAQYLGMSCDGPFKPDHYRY
# [9] = system: Human alphaherpesvirus 2; experiment: Activity against herpes simplex virus 2 (HSV-2) strain G, was determined; No activity; format: functional, organism-based
# [10] = system: Human immunodeficiency virus 1; experiment: Cytostatic concentration against […] virus strains IIIB and ROD, in T-lymphocytic MT-4 cells; format: functional; conditions: Human immunodeficiency virus 1, MT4
# In short: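 T-lymphocytic MT-4 cells were tested alongside HIV-1 IIIB and HIV-2 ROD antiviral assays. The CC50 is the 50% cytostatic concentration for the MT-4 cells.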
# [11] = target: T1, Adenosylhomocysteinase; experiment: Inactivation constant for S-adenosyl-homocysteine hydrolase, was determined using Kitz and Wilson equation {Kobs = Kinact. [I]/(Ki + [I])}.
# Target sequence in this assay (P23526 2-432 limits assumed): as the sequence (P23526 2-432 limits assumed) above
# [12] = system: E6SM; experiment: Minimum concentration required to cause a microscopically detectable alteration of normal cell morphology in human embryonic skin muscle (E6SM) cell cultures; format: functional; conditions: for minimal effective concentration: read-out: MEC
# In short: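 E6SM cell cultures were examined by microscopy. The value is the minimum concentration giving a detectable alteration of normal cell morphology.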
# [13] = system: Human alphaherpesvirus 1; experiment: Activity against herpes simplex virus 1 (HSV-1) strain KOS, was determined; No activity; format: functional, organism-based
# [14] = Minimum cytotoxic concentration against Coxsackie B4 virus in HeLa cell cultures, was determined.; format: functional, Coxsackievirus B4
# [15] = system: Vesicular stomatitis virus; experiment: Activity against vesicular stomatitis virus, was determined; No activity; format: functional, organism-based
# [16] = system: HEL; experiment: Minimum cytotoxic concentration determined in embryonic lung (HEL) cells against human CMV, strains AD-169 and Davis and VZV, strains YS, OKA, 07/1, and YS/R; format: functional; in short: as §1
# [17] = target: T1, Adenosylhomocysteinase; experiment: Inactivation constant for aS-adenosylhomocysteine hydrolase, was determined using Kitz and Wilson equation {Kobs = Kinact. [I]/(Ki + [I])}.
# Target sequence in this assay (P23526 2-432 limits assumed): as above
# [18] = system: Vero; experiment: Antiviral activity was evaluated in vero cell cultures.; format: functional; conditions: Chlorocebus sabaeus
# [19] = system: HEL; experiment: 50 % cytotoxic concentration for human embryonic lung (HEL) cells; format: functional; in short: as §1
# [20] = system: HEL; experiment: Minimum cytotoxic concentration determined in embryonic lung (HEL) cells; format: functional, Homo sapiens; in short: as §1
# [21] = target: T1, Adenosylhomocysteinase; experiment: Percent NAD+ content after incubation of AS-adenosylhomocysteine hydrolase (5.8 uM) with 100 uM of compound at 37 degree C for 20 min; format: functional
# In short: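 Human AdoHcy hydrolase at 5.8 μM was preincubated with 100 μM inhibitor in 50 mM potassium phosphate, pH 7.2, with 1 mM EDTA, at 37 °C for 20 min. Cofactors were released with HClO4. NAD+ was quantified by C18 RP-HPLC (25 mM phosphate pH 3.2 with heptane sulfonic acid; acetonitrile gradient) with detection at 258 nm. Values are % NAD+ remaining.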
# Target sequence in this assay (P23526 2-432 limits assumed): as above
# [22] = system: Human alphaherpesvirus 3; experiment: 50 % effective concentration against Varicella-Zoster virus (VZV) was determined.; format: functional, organism-based; in short: as §1
# [23] = system: Vaccinia virus; experiment: Minimum cytotoxic concentration against vaccinia virus, was determined; format: functional, organism-based; conditions: Orthopoxvirus vaccinia
# [24] = system: Vesicular stomatitis virus; experiment: Minimum cytotoxic concentration against vesicular stomatitis virus in HeLa cell cultures; format: functional
# [25] = system: Respiratory syncytial virus; experiment: Minimum cytotoxic concentration against respiratory syncytial virus in HeLa cell cultures; format: functional
# [26] = system: Vero; experiment: Activity was evaluated in vero cell cultures; Cytotoxic; format: functional, cell-based; conditions: Chlorocebus sabaeus
# [27] = system: Human alphaherpesvirus 2; experiment: Activity against herpes simplex virus 2 (HSV-2) […], was determined; No activity; format: functional, organism-based
# [28] = system: Coxsackievirus B4; experiment: Minimum cytotoxic concentration against Coxsackie B4 virus in HeLa cell cultures; format: functional
SMILES,NAD+ content [2] [%],MCC50 [3] [µM],MCC50 [4] [µM],Activity [5] [%],MCC50 [6] [µM],antiviral activity [7],Ki [8] [µM],Antiviral activity against HSV-2 [9],CC50 [10] [µM],MEC50 [12] [µM],antiviral activity against HSV-1 [13],MCC50 [14] [µM],antiviral activity [15],minimal effective concentration [12] [µM],MCC [18] [µM],further results
CCOC(=O)/C=C\C=C\[C@H]1OC(n2cnc3c(N)ncnc32)[C@H](O)[C@@H]1O (some centres undefined),36.2,>200,>200,1.8,>200,inactive,13.7,inactive,160,>40,inactive,>200,inactive,,,EC50 [1]: 18 µM; K inact [11]: 0.59 min⁻¹
CCOC(=O)/C=C/C=C/[C@H]1OC(n2cnc3c(N)ncnc32)[C@H](O)[C@@H]1O (some centres undefined),25.9,>200,>200,3.6,>200,inactive,10,inactive,175,>40,inactive,>200,inactive,,,MCC50 [16]: >120 µM; K inact [17]: 0.7 min⁻¹
CCOC(=O)/C=C/C=C/[C@H]1OC(n2ccc(=O)[nH]c2=O)[C@H](O)[C@@H]1O (some centres undefined),,>200,,,>200,inactive,,inactive,> 370,,inactive,>200,inactive,> 40,> 200,
Nc1ncnc2c1ncn2C1O[C@H](/C=C/C=C(Br)Br)[C@@H](O)[C@H]1O (some centres undefined),,>35,>35000,48,>35,inactive,,inactive,11,6.7,inactive,>35,inactive,,,CC50 [19]: 54 µM; MCC50 [20]: 45 µM; NAD+ content [21]: 93.1%
CCOC(=O)/C=C\C=C\[C@H]1OC(n2ccc(=O)[nH]c2=O)[C@H](O)[C@@H]1O (some centres undefined),,>200,,,>200,inactive,,inactive,40,,inactive,>200,inactive,> 40,> 200,EC50 [22]: 10 µM
O=c1ccn(C2O[C@H](/C=C/C=C(Br)Br)[C@@H](O)[C@H]2O)c(=O)[nH]1 (some centres undefined),,,,,,,,,300,>40,inactive,,,,,MCC50 [23]: inactive; MCC50 [24]: >=200 uM; MCC50 [25]: >=200 uM; Activity [26]: Toxic; MCC50 [27]: inactive; MCC50 [28]: >=200 uM
